Activity calls are given as the source filed them. No cut-off for these calls is given here.
Assays:
Rattus norvegicus [1] = assay: Antioxidant activity in Sprague-Dawley rat brain tissue model of transient middle cerebral artery occlusion stroke model assessed as increase in superoxide dismutase levels per mg of protein at 80 mg/kg […] measured 24 hrs after reperfusion by nitroblue tetrazolium assay relative to control; type: functional
[2] = Antiplatelet activity in rabbit platelet-rich plasma assessed as inhibition of ADP-induced platelet aggregation preincubated for 5 mins followed by addition of ADP measured within 5 mins by Borns turbidimetric method; type: functional; conditions: Oryctolagus cuniculus
How it was run: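 Platelet-rich plasma from citrated rabbit carotid blood was preincubated in duplicate at 37 °C for 5 min with compound at 0.1, 0.2, 0.4, 0.8 or 1.6 mM. ADP-induced aggregation was then recorded turbidimetrically, as maximal light transmission within 5 min. Inhibition was calculated versus vehicle control, and IC50 values were derived. Mean ± SD, n = 6, ANOVA/Tukey.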

[3] = Antiplatelet activity in rabbit platelet-rich plasma assessed as inhibition of ADP-induced platelet aggregation at 0.1 mM preincubated for 5 mins followed by addition of ADP measured within 5 mins by Borns turbidimetric method; type: functional; conditions: Oryctolagus cuniculus
How it was run: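 Rabbit carotid blood was citrated (3.8%, 9:1). PRP was obtained at 500 g for 10 min and PPP at 3000 g for 10 min. PRP was preincubated in duplicate for 5 min at 37 °C with 0.1 mM compound, plus carboxy-PTIO or BSS where indicated. ADP was then added and maximal light transmission recorded within 5 min, within 3 h of blood collection. Inhibition % was calculated versus control. Mean ± SD of three independent experiments.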

Rattus norvegicus [4] = assay: Antioxidant activity in Sprague-Dawley rat brain tissue model of transient middle cerebral artery occlusion stroke model assessed as increase in glutathione peroxidase levels per mg of protein at 80 mg/kg […] measured 24 hrs after reperfusion by DTNB assay relative to control; type: functional
Rattus norvegicus [5] = assay: Neuroprotective activity in Sprague-Dawley rat model of transient middle cerebral artery occlusion stroke model assessed as neurological deficit at 80 mg/kg administered via oral gavage for 7 days after ischemia onset measured 24 hrs after middle cerebral artery occlusion by Longa's method; type: functional, organism-based; conditions: in the assay text read “before ischemia onset” for “after ischemia onset”
How it was run: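 Male SD rats (280–320 g) received daily gavage for 7 days, with 0.5% CMC-Na as vehicle. Two hours after the last dose they underwent 2 h MCAO with reperfusion under chloral hydrate anesthesia; core temperature was held at 37 °C. Neurological deficit was scored blinded by Longa's method 24 h after reperfusion, between 10 and 11 a.m. Kruskal–Wallis test followed by Mann–Whitney U test.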

IC50 [2]: 740 µM
SMILES: CCCCC1OC(=O)c2ccccc21 (stereo not drawn) [RAC-3-N-BUTYLPHTHALIDE]
Activity (Rattus norvegicus [1]): 24.36% | inhibition at 100 µM [3]: 12.9% | Activity (Rattus norvegicus [4]): 63.55% | Activity (Rattus norvegicus [5]): inactive
